pEC50: −log10 of the molar value.
Experiments:
GRABNE2h [1] = test: Ligand selectivity of GRABNE2h expressed in HEK293T cells; assay type: cell-based; conditions: for fluorescence response of GRABNE2h to the ligand: HEK293T cells, trace amines and NE metabolites in full doses (Fig. S2C, S2D)
GRABNE2m [2] = test: Ligand selectivity of GRABNE2m expressed in HEK293T cells; assay type: cell-based; conditions: for fluorescence response of GRABNE2m to the ligand: HEK293T cells, trace amines and NE metabolites in full doses (Fig. S2C, S2D)
GRABNE2h [3] = conditions: read-out: apparent affinity values (EC50); n = 3
GRABNE2m [4] = conditions: read-out: apparent affinity values (EC50); n = 3
[5] = system: optogenetically evoked NE release in the LC; test: Fiber photometry in the LC of freely moving TH-Cre mice during optogenetic; assay type: in vivo; conditions: i.p. injection; GRABNE2m and GRABNE2h
Summary of the method: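 Mice received hSyn-GRABNE2m or NE2h AAV plus Cre-dependent C1V1-YFP AAV (1 × 10¹³ genomic copies per ml) in the LC at 100 nl/min, 500 nl, under Avertin (500 mg/kg i.p.) or 1.5% isoflurane. LC fibres (105/125 μm) were implanted four weeks later. Photometry used a 473-nm laser, 25 μW at the fibre tip. Test compound was given i.p.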

SMILES | fluorescence response of GRABNE2h to the ligand (GRABNE2h [1]) | fluorescence response of GRABNE2m to the ligand (GRABNE2m [2]) | other results
Nc1ncnc2c1ncn2[C@@H]1O[C@H](CO)[C@@H](O)[C@H]1O [adenosine] | do not respond | do not respond | –
NCCc1ccccc1 [phenethylamine] | not respond | not respond | –
NCCc1ccc(O)c(O)c1 [DA, dopamine] | – | – | pEC50 (GRABNE2h [3]): 5.05; pEC50 (GRABNE2m [4]): 4.70
COC(=O)[C@@H]1[C@H]2C[C@H]3c4[nH]c5ccccc5c4CCN3C[C@@H]2CC[C@@H]1O [yohimbine] | – | – | block of the NE-induced response of GRABNE2h (GRABNE2h [1]; HEK293T cells (Fig. S2D)): blocked; block of the NE-induced response of GRABNE2m (GRABNE2m [2]; HEK293T cells (Fig. S2D)): blocked
NCCc1c[nH]cn1 [histamine] | do not respond | do not respond | –
NCCc1ccc(O)cc1 [tyramine] | not respond | not respond | –
CCc1cc(Cl)c(OC)c(C(=O)NC[C@@H]2CCCN2CC)c1O [eticlopride] | – | – | effect on decay kinetics of the optogenetically evoked response [5]: no effect
COc1cc(C(O)C(=O)O)ccc1O (stereo not shown) [vanillylmandelic acid] | not respond | not respond | –
COc1cc(C(O)CO)ccc1O (stereo not shown) [3-methoxy-4-hydroxyphenylglycol] | not respond | not respond | –
N[C@@H](CCC(=O)O)C(=O)O [glutamate, L-Glutamic acid] | do not respond | do not respond | –
CC(C)NCC(O)c1ccc(O)c(O)c1 (stereo not shown) [isoprenaline] | do not respond | do not respond | –
NCCc1c[nH]c2ccc(O)cc12 [serotonin] | do not respond | do not respond | –
CC(=O)OCC[N+](C)(C)C [acetylcholine] | do not respond | do not respond | –
NCCCC(=O)O [γ-aminobutyric acid] | do not respond | do not respond | –
COc1cc(C(O)CN)ccc1O (stereo not shown) [normetanephrine] | not respond | not respond | –
NC[C@H](O)c1ccc(O)c(O)c1 [NE, norepinephrine] | – | – | pEC50 (GRABNE2h [3]): 6.72; pEC50 (GRABNE2m [4]): 6.42
NCC(O)c1ccc(O)cc1 (stereo not shown) [octopamine] | not respond | not respond | –
Fc1ccc(C(OCCN2CCN(CCCc3ccccc3)CC2)c2ccc(F)cc2)cc1 [GBR-12909] | – | – | effect on decay kinetics of the optogenetically evoked response [5]: no effect
